# Screening results as filed in PubChem.
# TMEM16A inh: TMEM16A chloride channel inhibitors, primary screen, cell-based, HTS; AID 588511, 2011; HEK293 TMEM16A/YFP iodide influx fluorescence, ionomycin; Anoctamin-1 (Mus musculus), Q8BHY3; normalized B-score (activity score, 25-100; higher = stronger inhibition) at 10 µM; hit rate 1.2% among 310,000;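 active = ratio plate-corrected score three or more library SD toward inhibition, starting fluorescence score within five deviations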;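 note: score derived from kinetic fluorescence span divided by baseline fluorescence per well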
# Target sequence (Q8BHY3 whole entry, looked up): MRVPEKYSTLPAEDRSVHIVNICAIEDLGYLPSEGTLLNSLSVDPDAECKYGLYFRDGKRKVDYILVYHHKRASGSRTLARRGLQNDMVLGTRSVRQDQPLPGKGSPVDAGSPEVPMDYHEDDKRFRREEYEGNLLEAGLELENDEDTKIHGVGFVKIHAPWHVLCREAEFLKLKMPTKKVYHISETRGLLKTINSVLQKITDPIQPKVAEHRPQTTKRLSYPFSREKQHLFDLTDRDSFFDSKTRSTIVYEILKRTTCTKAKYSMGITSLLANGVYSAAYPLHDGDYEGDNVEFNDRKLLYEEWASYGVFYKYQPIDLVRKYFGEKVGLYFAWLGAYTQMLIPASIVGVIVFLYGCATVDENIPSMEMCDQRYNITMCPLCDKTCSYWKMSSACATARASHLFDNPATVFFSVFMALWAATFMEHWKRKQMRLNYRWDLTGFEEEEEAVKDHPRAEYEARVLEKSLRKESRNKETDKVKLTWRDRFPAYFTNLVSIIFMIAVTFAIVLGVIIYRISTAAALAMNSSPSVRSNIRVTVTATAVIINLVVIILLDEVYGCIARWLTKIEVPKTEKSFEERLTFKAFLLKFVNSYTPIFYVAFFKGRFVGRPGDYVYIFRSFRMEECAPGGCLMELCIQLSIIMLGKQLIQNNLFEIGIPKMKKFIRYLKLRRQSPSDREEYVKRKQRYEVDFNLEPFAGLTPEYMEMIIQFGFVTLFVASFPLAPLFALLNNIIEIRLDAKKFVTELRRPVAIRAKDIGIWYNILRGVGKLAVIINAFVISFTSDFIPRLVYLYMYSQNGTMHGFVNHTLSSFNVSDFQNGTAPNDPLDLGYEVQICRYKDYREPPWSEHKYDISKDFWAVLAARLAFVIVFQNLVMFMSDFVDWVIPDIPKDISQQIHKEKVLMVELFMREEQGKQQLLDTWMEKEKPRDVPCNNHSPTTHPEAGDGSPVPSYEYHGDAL
# ANO1 activ: TMEM16A chloride channel activators or potentiators, primary screen, cell-based, HTS; B-score at 10 µM; Anoctamin-1 (Mus musculus), Q8BHY3; hit rate 0.3% among 340,000; HEK293 TMEM16A/YFP-H148Q/I152L, iodide quench fluorescence; active compounds read low;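 active = fluorescence-ratio B-score plate-corrected deviation score at least 3 library SD below zero, with starting fluorescence score within 5 deviations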;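 note: channel opened by trigger with iodide after compound preincubation; score built on the fluorescence ratio of max minus min over baseline; more negative score means more quench and so TMEM16A activation or potentiation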
# CHOP inh: inhibitors of CHOP promoter induction, primary screen, cell-based, unfolded protein response, luciferase reporter; inhibition, % at 10 µM; CHO-K1 CHOP-promoter luciferase, tunicamycin-induced, 15-18 h; hit rate 3.8% among 220,000;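 active = compounds that reduced the stress-induced luciferase reporter signal by more than about 70% of percent inhibition, limit read from the data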;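 note: 0% = tunicamycin plus vehicle and 100% = wells without tunicamycin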
# XBP1 UPR activ: activators of adaptive XBP1 UPR arm, primary screen, cell-based, CHO-XBP1 luciferase reporter, luminescence, uHTS. IRE1-XBP1 UPR activation; percent of tunicamycin response, DMSO as zero. hit rate 0.33% among 330,000. activation, % at 20 µM;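 active = versus positive control, 20 µM dose yields 30% or more activation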;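 note: 100% = tunicamycin at 10 µg/mL and 0% = DMSO only wells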
#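 Assay system: CHO-XBP1 luciferase reporter cells; Schedule: 6 h treatment, 37 °C; Detection: glow luminescence from Steady-Glo reagent; Benchmarks: high control tunicamycin 10 µg/mL final, low control DMSO vehicle only.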
# UPR CHOP act: activators of apoptotic CHOP UPR arm, primary screen, cell-based, CHO-CHOP luciferase reporter, luminescence, uHTS. UPR activation; percent of tunicamycin response over DMSO baseline. activation, % at 10 µM. AID 449763, 2010. hit rate 0.34% among 330,000;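 active = at 10 µM dose, activation of 40% or more, normalized to positive control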;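 note: 100% = tunicamycin at 10 µg/mL and 0% = DMSO alone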
#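 Dosing – one dose, 10 µM in 0.5% DMSO · System – CHO-CHOP cells, stable luciferase reporter of PERK-eIF2a-CHOP signalling · Input – 500 cells/well · Control set – tunicamycin 10 µg/mL final as positive, DMSO-only wells as negative · Timing – 6 h compound treatment, 37 °C · Measure – % activation vs tunicamycin · Technique – luminescence read with Steady-Glo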
# Hep lipid drop: inhibitors of hepatocyte lipid droplet formation, primary screen, imaging, high-throughput imaging, BODIPY stain. hit rate 0.4% among 240,000. AID 1656, 2009. inhibition, % at 6.5 µM. AML12 mouse hepatocytes, oleate lipid droplets;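 active = lipid droplet intensity inhibited by at least 50%, with more than 500 cells counted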
#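 Material – mouse AML12 hepatocyte cell line, fixed after treatment · Compound dosing – one dose, 6.5 µM compound · Times – compound with oleate, overnight · Measured by – Image-based BODIPY and DAPI two-channel analysis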
# * hit, by the source's call; i = inactive; . = not tested or not shown. A selection: hits, their analogues and other compounds. The true share with any hit is near 4.2%.
SMILES,TMEM16A inh,ANO1 activ,CHOP inh,XBP1 UPR activ,UPR CHOP act,Hep lipid drop
CCN(CC)c1nc(Nc2ccc(Cl)cc2)nc(OCC#N)n1,i,i,93*,4,-1,.
Cc1ccc(/C=C(\CCC(=O)O)c2nc3ccccc3s2)cc1[N+](=O)[O-],i,i,35,2,4,20
Cc1cc(C)nc(NS(=O)(=O)c2ccc(NC(=O)c3ccccc3[N+](=O)[O-])cc2)n1,i,i,.,-3,0,-9
NC(=O)c1ccc(NC(=O)COC(=O)CC2CC3CCC2C3)cc1 (centres undefined),.,i,.,-2,0,.
CCOc1ccc(CNC(=O)CCCc2cn(C)c3ccccc23)cc1OC,i,i,8,2,-3,37
O=C(COC(=O)c1cccc(F)c1)Nc1ccc2c(c1)OCCO2,.,i,.,-1,3,.
CC(=O)NC1=C(N(C)C2CCS(=O)(=O)C2)C(=O)c2ccccc2C1=O (centres undefined),i,i,75*,-1,17,-11
CCOC(=O)C1(Cc2ccccc2C#N)CCCCC1=O (centres undefined),.,i,.,.,.,.
O=C(Nc1nc2ccccc2s1)c1ccc(N2CCCCC2)c([N+](=O)[O-])c1,i,i,79*,3,3,12
NC(=O)c1sc2nc(N3CCCCC3)c3c(c2c1N)CCCC3,i,i,92*,1,0,.
CCc1nnc(NC(=O)CCc2ccc(C)o2)s1,i,i,75*,-2,1,-4
Cc1ccccc1NS(=O)(=O)c1c(C(=O)N2CCCCCC2)c(C)n(C)c1C,i,i,.,-5,-3,-68
C/C(=N/NC(N)=S)c1ccccc1[N+](=O)[O-],i,i,-5,-1,-1,.
O=C(CSc1nc2ccccc2nc1N1CCCC1)Nc1ccc(Cl)cc1,i,i,.,-4,4,8
Cc1ncsc1CCOC(=O)C1C2CC3CC(C2)CC1C3 (centres undefined),i,i,47,1,2,2
Cc1ccc(NC(=O)CCOc2ccccc2C)cc1F,i,i,71*,-2,0,1
Cc1sc2ncnc(N3CCC(C(=O)NNC(=O)COc4ccc(Br)cc4)CC3)c2c1C,100*,i,.,-4,1,.
COC(=O)Cn1ncc(N2C3CC(CC(C)(C)C3)C2C)c(Cl)c1=O (centres undefined),i,i,14,-3,1,13
C=CCc1cccc(/C=N/NC(=O)CNc2ccccc2OC)c1O,i,i,89*,1,0,4
O=[N+]([O-])c1ccc(NNC(=S)Nc2ccc(F)cc2)cc1,100*,i,-28,-3,4,-71
Cc1cc(C(=O)Nc2cccc(C(=O)O)c2)oc1C,i,i,75*,-9,-11,1
O=C(Cn1nc(C(=O)O)c2ccccc2c1=O)Nc1cccc(S(=O)(=O)N2CCCCCC2)c1,.,i,.,-5,-1,.
Cc1cc(Nc2ccc(Cl)cc2)n(-c2cccc(Cl)c2)n1,i,i,72*,0,-2,0
CCOc1ccc(-n2c(SCC(=O)N3CCc4ccccc43)nnc2-c2c[nH]c3ccccc23)cc1,i,i,-17,-2,-1,-1
O=[N+]([O-])/C=C/c1c(OCc2ccccc2)ccc2ccccc12,i,i,110*,-5,0,3
SMILES,TMEM16A inh,ANO1 activ,CHOP inh,XBP1 UPR activ,UPR CHOP act,Hep lipid drop
O=C(CCNC(=O)c1ccccc1Cl)NCCC1=CCCCC1,i,i,.,-2,2,.
Cc1ccc(C)c(NC(=O)Cn2cnc3c(oc4ccccc43)c2=O)c1,i,i,72*,-2,0,-5
O=C(COC(=O)C12CC3CC(CC(C3)C1)C2)Nc1nc2c(F)c(F)c(F)cc2s1,i,i,95*,-4,0,-1
CCSc1nnc(NC(=O)c2cccc(S(=O)(=O)N(C)c3ccc(C)cc3)c2)s1,25*,i,13,-1,0,-3
COC(=O)CN1C(=O)C(C)=C(c2ccc(C)cc2)S1(=O)=O,i,i,28,1,1,0
Cc1cccc(NC(=O)c2sc(Cl)nc2-c2ccccc2)c1,i,i,4,-5,-1,2
S=C(NNc1nc(Nc2ccccc2)nc(N2CCCCC2)n1)NC1CCCCC1,i,i,83*,-2,0,4
Cc1cc(C)c(C#N)c(SCc2ccccc2F)n1,25*,i,24,1,1,4
OC(CSc1c(Cl)cccc1Cl)CN1CCN(c2ccc(F)cc2)CC1 (centres undefined),i,i,88*,-2,-2,-21
Cc1ccc2nc(-c3ccc(NC(=O)Cc4cccs4)cc3)[nH]c2c1,i,i,79*,4,4,.
Cc1ccc(-c2csc3ncnc(SCC(=O)Nc4nnc(C)s4)c23)cc1,i,i,74*,-3,0,-10
N/C(=N\OC(=O)c1ccccc1)c1ccccn1,i,i,86*,-7,-10,-8
O=C(CCCN1C(=O)/C(=C/c2ccccc2Cl)SC1=S)Nc1ccccn1,i,i,91*,-5,-4,4
CC(=O)c1ccccc1OCCOc1ccccc1C(C)=O,i,i,.,-6,1,8
C/C(=N/NC(=O)c1nnn(-c2nonc2N)c1-c1ccccc1)c1ccc2c(c1)OCO2,i,i,.,-5,-1,10
COc1ccc(C)cc1NC(=O)C1CCN(C(=O)c2ccc(C(C)(C)C)cc2)CC1,i,i,.,1,1,12
CC(C)Cc1nnc(NC(=O)c2cc3c(s2)CCC3)s1,i,i,85*,0,5,11
O=[N+]([O-])c1ccc(N2CCc3ccccc3C2)cc1,i,i,.,-1,2,-4
